Measured values published in the RNAGym collection of RNA variant scans (doi:10.1126/science.aae0568).
Variants at the floor of the assay were thinned out.

B1: tRNA (parent)
chain: GUUCCGUUGGCGUAAUGGUAACGCGUCUCCCUCCUAAGGAGAAGACUGCGGGUUCGAGUCCCGUACGGAACG

Variants of: B1
Assay: yeast fitness relative to wild type (ratio to wild type); higher = fitter; tRNA-Arg(CCU), competitive growth, 37 C, YPD
Outline: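 Gene amplicons from the start population and from each of six end populations were read by 100-nucleotide paired-end sequencing. Those end populations came from pooled Saccharomyces cerevisiae strains carrying tRNA-Arg(CCU) gene variants at the native locus, competed in YPD at 37°C for 24 hours. Fitness relative to wild type was worked out from changes in genotype frequencies. Genotypes needed ≥ 100 starting reads, and estimates < 0.5 were set to 0.5.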

Variant	yeast fitness
U2C C33G C34U C49U	≤ 0.5
U2C G67A A70U	0.67
U2C U19C C49U A57C	≤ 0.5
U2C G48A C66U	0.681
U2C G25A A42U A65C G67C	≤ 0.5
U2C G25C C31U U32A	≤ 0.5
U2C G17C G23A G52A C61U	≤ 0.5
U2C G25C A70G	0.978
U2C G58A C62G	0.597
U2C C22G C31U C60U C61U	0.527
U2C G18A U28C A42C	≤ 0.5
U2C U7A C31A C66G	≤ 0.5
U2C U64C G68A	0.578
U2C G38A A70G	0.541
U2C C30U C31G	0.771
U2G A14U U28A	≤ 0.5
U2C C22U A40U	0.574
U2C G23A C33G U35G C60U C62G	≤ 0.5
U2C G18A C29A	≤ 0.5
U2C C31G C62A	0.532
U2C U3C C34U C55A	≤ 0.5

Variant	yeast fitness
U2C C49A C62U	≤ 0.5
U2C G10C C11U C34A A37C	0.609
U2C U3C C34U G68C	≤ 0.5
U2C U8A G17C G38A G56C C61A	≤ 0.5
U2C G17A U19C G50C G56C	≤ 0.5
U2C U19C A69C	0.708
U2C U47G	0.626
U2C U47C	0.977
U2C C24U U59C	0.537
U2C C30U C31G G50U	≤ 0.5
U2C U16A G63A	0.705
U2C G10C G41A G50C	0.585
U2C U13C A14G C22G U26A	≤ 0.5
U2C U3C C5U C34U	≤ 0.5
U2C G38A C60G	0.558
U2C U7G C33U C55A	≤ 0.5
U2G A15C A37G A43U	≤ 0.5
U2C C11U G12A A15G U54C C66U G68C A69U	≤ 0.5
U2C U16A A42G	0.649
U2G A15C U47G A69C	≤ 0.5
U2C C49G A65G	0.594

Variant	yeast fitness
U2C G12A	0.993
U2C C27U G41A	1.06
U2C U3C U19A C61A	≤ 0.5
U2C U26C G48A	0.663
U2C C27A A40G C61G	≤ 0.5
U2C G48A G63C	0.953
U2C U13A U54C C66U	≤ 0.5
U2C U13A G39C C60G A70U	0.537
U2C U19C G50A	0.593
U2C C27U A69C	0.729
U2C G6A U16A	0.65
U2C G10C A45C	≤ 0.5
U2C U13C A20G U28C A40G	0.679
U2C C24U U26A U28G U54G	≤ 0.5
U2C G39A	0.884
U2C U19C	0.897
U2C U19G	0.867
U2C G10A U54A	0.554
U2G A15U U35G U53G	≤ 0.5
U2C G17C G23A C49G	≤ 0.5
U2C U8G A14G U32G U35A	≤ 0.5

Variant	yeast fitness
U2C U3A C24A C27U A42G G56C C66U	≤ 0.5
U2C C11U C22U A57U	≤ 0.5
U2C U8C G44A U53C A70U	≤ 0.5
U2C U7A U35A G56A	≤ 0.5
U2C C24G A37G G58A G67A	≤ 0.5
U2C U19G G68A	0.559
U2G A15U U47A C62A	≤ 0.5
U2G A14G C22U C24G A69C	≤ 0.5
U2C C24A U26A U47C	≤ 0.5
U2C U8C	0.965
U2G A14G C29G A37U C62G C66U	≤ 0.5
U2C G41A C62U	0.528
U2C C31G G58A	≤ 0.5
U2C C24G U26G C34A A36C	≤ 0.5
U2C G23A C46U	0.528
U2C C24G U53G A57G	≤ 0.5
U2C C24U G44C A69U	≤ 0.5
U2C G12A G18C C33U C60A	≤ 0.5
U2C U54C C62U	0.571
U2C C31G U35A A69U	≤ 0.5
